Results taken from ChEMBL document CHEMBL1125014, “Synthesis and structure-activity relationships of new 9-N-alkyl derivatives of 9(S)-erythromycylamine” (1990).
In brackets after ≈: the same amount, converted by molar mass.

Legend:
Assay type in all cases: functional
Streptococcus pyogenes [1] = experiment: Effective dose against mice infected with streptococcus pyogenes after peroral administration (in vivo); details: in Mus musculus, po
Streptococcus pneumoniae [2] = experiment: Effective dose against mice infected with streptococcus pneumoniae after peroral administration (in vivo); details: in Mus musculus, po
[3] = tested on: Staphylococcus epidermidis; experiment: microbe, parasite or virus in culture
Streptococcus pyogenes [4] = experiment: MIC value measured against streptococcus pyogenes C203
Enterococcus faecalis [5] = experiment: MIC value was measured against streptococcus faecalis X66
Method in brief: (§1)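 Susceptibility determined by standard agar-dilution method against a panel of bacterial strains.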

Streptococcus pneumoniae [6] = experiment: MIC value was measured against streptococcus pneumoniae park1; method in brief: as §1
Staphylococcus aureus [7] = experiment: Effective dose against mice infected with Staphylococcus aureus after peroral administration (in vivo); details: in Mus musculus, po
Staphylococcus aureus [8] = experiment: MIC value measured against staphylococcus aureus X1
Haemophilus influenzae [9] = experiment: MIC value was measured against haemophilus influenzae CL
Haemophilus influenzae [10] = experiment: MIC value was measured against haemophilus influenzae.; method in brief: as §1
Bacteria [11] = experiment: MIC value was measured against staphylococcus epidermidis.; method in brief: as §1
Bacteria [12] = experiment: MIC value was measured against streptococcus pyogenes.; method in brief: as §1
Enterococcus faecalis [13] = experiment: MIC value was measured against streptococcus faecalis.
Streptococcus pneumoniae [14] = experiment: MIC value measured against streptococcus pneumoniae Park1

Compound	MIC [3] [µg/mL]	MIC (Streptococcus pyogenes [4]) [µg/mL]	MIC (Enterococcus faecalis [5]) [µg/mL]	MIC (Streptococcus pneumoniae [6]) [µg/mL]	MIC (Staphylococcus aureus [8]) [µg/mL]	MIC (Haemophilus influenzae [9]) [µg/mL]	MIC (Haemophilus influenzae [10]) [µg/mL]	MIC (Bacteria [11]) [µg/mL]	MIC (Bacteria [12]) [µg/mL]	MIC (Enterococcus faecalis [13]) [µg/mL]	MIC (Streptococcus pneumoniae [14]) [µg/mL]	ED50 (Streptococcus pyogenes [1]) [mg/kg]	ED50 (Streptococcus pneumoniae [2]) [mg/kg]	ED50 (Staphylococcus aureus [7]) [mg/kg]
CC[C@H]1OC(=O)[C@H](C)[C@@H](OC2CC(C)(OC)C(O)C(C)O2)[C@H](C)[C@@H](OC2OC(C)CC(N(C)C)C2O)[C@](C)(O)C[C@@H](C)[C@H]2[C@H](C)[C@@H](OCN2C2CCCC2)[C@]1(C)O (some centres undefined)	1 (≈ 1.23 µM)	0.12 (≈ 0.147 µM)	0.5 (≈ 0.613 µM)	0.06 (≈ 0.0736 µM)	1 (≈ 1.23 µM)	4 (≈ 4.91 µM)	–	–	–	–	–	10	9	> 50
CC[C@H]1OC(=O)[C@H](C)[C@@H](OC2CC(C)(OC)C(O)C(C)O2)[C@H](C)[C@@H](OC2OC(C)CC(N(C)C)C2O)[C@](C)(O)C[C@@H](C)[C@H]2[C@H](C)[C@@H](OCN2C(C)C)[C@]1(C)O (some centres undefined)	0.5 (≈ 0.634 µM)	0.12 (≈ 0.152 µM)	0.25 (≈ 0.317 µM)	0.06 (≈ 0.076 µM)	1 (≈ 1.27 µM)	4 (≈ 5.07 µM)	–	–	–	–	–	7	6	9
CC[C@H]1OC(=O)[C@H](C)[C@@H](OC2CC(C)(OC)C(O)C(C)O2)[C@H](C)[C@@H](OC2OC(C)CC(N(C)C)C2O)[C@](C)(O)C[C@@H](C)[C@H](N2CCCCC2)[C@H](C)[C@@H](O)[C@]1(C)O (some centres undefined)	–	–	–	–	16 (≈ 19.9 µM)	2 (≈ 2.49 µM)	2 (≈ 2.49 µM)	8 (≈ 9.96 µM)	1 (≈ 1.25 µM)	–	–	24	21	> 44
CC[C@H]1OC(=O)[C@H](C)[C@@H](OC2CC(C)(OC)C(O)C(C)O2)[C@H](C)[C@@H](OC2OC(C)CC(N(C)C)C2O)[C@](C)(O)C[C@@H](C)[C@H](NCc2ccccc2)[C@H](C)[C@@H](O)[C@]1(C)O (some centres undefined)	0.5 (≈ 0.606 µM)	0.06 (≈ 0.0727 µM)	0.25 (≈ 0.303 µM)	0.015 (≈ 0.0182 µM)	0.5 (≈ 0.606 µM)	2 (≈ 2.42 µM)	–	–	–	–	–	9	11	> 50
CC[C@H]1OC(=O)[C@H](C)[C@@H](OC2CC(C)(OC)C(O)C(C)O2)[C@H](C)[C@@H](OC2OC(C)CC(N(C)C)C2O)[C@](C)(O)C[C@@H](C)[C@H]2[C@H](C)[C@@H](OCN2Cc2ccccc2)[C@]1(C)O (some centres undefined)	0.5 (≈ 0.597 µM)	0.12 (≈ 0.143 µM)	0.5 (≈ 0.597 µM)	0.06 (≈ 0.0717 µM)	1 (≈ 1.19 µM)	4 (≈ 4.78 µM)	–	–	–	–	–	16	15	> 50
CCCN1CO[C@@H]2[C@@H](C)[C@@H]1[C@H](C)C[C@@](C)(O)[C@H](OC1OC(C)CC(N(C)C)C1O)[C@@H](C)[C@H](OC1CC(C)(OC)C(O)C(C)O1)[C@@H](C)C(=O)O[C@H](CC)[C@@]2(C)O (some centres undefined)	0.12 (≈ 0.152 µM)	0.008 (≈ 0.0101 µM)	0.12 (≈ 0.152 µM)	0.008 (≈ 0.0101 µM)	0.25 (≈ 0.317 µM)	1 (≈ 1.27 µM)	–	–	–	–	–	5	5	7

More lines, in order of falling MIC (Staphylococcus aureus [8]), values ahead:

MIC [3] [µg/mL]	MIC (Streptococcus pyogenes [4]) [µg/mL]	MIC (Enterococcus faecalis [5]) [µg/mL]	MIC (Streptococcus pneumoniae [6]) [µg/mL]	MIC (Staphylococcus aureus [8]) [µg/mL]	MIC (Haemophilus influenzae [9]) [µg/mL]	MIC (Haemophilus influenzae [10]) [µg/mL]	MIC (Bacteria [11]) [µg/mL]	MIC (Bacteria [12]) [µg/mL]	MIC (Enterococcus faecalis [13]) [µg/mL]	MIC (Streptococcus pneumoniae [14]) [µg/mL]	Compound	ED50 (Streptococcus pyogenes [1]) [mg/kg]	ED50 (Streptococcus pneumoniae [2]) [mg/kg]	ED50 (Staphylococcus aureus [7]) [mg/kg]
1 (≈ 1.39 µM)	0.25 (≈ 0.348 µM)	–	–	2 (≈ 2.78 µM)	16 (≈ 22.3 µM)	–	–	–	1 (≈ 1.39 µM)	–	CC[C@H]1OC(=O)[C@H](C)[C@@H](OC2CC(C)(OC)C(O)C(C)O2)[C@H](C)[C@@H](OC2OC(C)CC(N(C)C)C2O)[C@](C)(O)C[C@@H](C)[C@@H](N)[C@H](C)[C@@H](O)[C@H]1C (some centres undefined)	–	–	–
0.5 (≈ 0.586 µM)	0.015 (≈ 0.0176 µM)	0.06 (≈ 0.0703 µM)	0.015 (≈ 0.0176 µM)	1 (≈ 1.17 µM)	2 (≈ 2.34 µM)	–	–	–	–	–	CC[C@H]1OC(=O)[C@H](C)[C@@H](OC2CC(C)(OC)C(O)C(C)O2)[C@H](C)[C@@H](OC2OC(C)CC(N(C)C)C2O)[C@](C)(O)C[C@@H](C)[C@H](NCCCc2ccccc2)[C@H](C)[C@@H](O)[C@]1(C)O (some centres undefined)	14	17	37
0.25 (≈ 0.286 µM)	0.008 (≈ 0.00916 µM)	–	–	0.5 (≈ 0.573 µM)	2 (≈ 2.29 µM)	2 (≈ 2.29 µM)	–	–	0.12 (≈ 0.137 µM)	–	CCCCC/C=C/CCCN[C@@H]1[C@H](C)[C@@H](O)[C@](C)(O)[C@@H](CC)OC(=O)[C@H](C)[C@@H](OC2CC(C)(OC)C(O)C(C)O2)[C@H](C)[C@@H](OC2OC(C)CC(N(C)C)C2O)[C@](C)(O)C[C@H]1C (some centres undefined)	–	–	–
0.12 (≈ 0.167 µM)	0.015 (≈ 0.0209 µM)	–	–	0.25 (≈ 0.348 µM)	1 (≈ 1.39 µM)	–	–	–	0.12 (≈ 0.167 µM)	0.015 (≈ 0.0209 µM)	CC[C@H]1OC(=O)[C@H](C)[C@@H](OC2CC(C)(OC)C(O)C(C)O2)[C@H](C)[C@@H](OC2OC(C)CC(N(C)C)C2O)[C@](C)(O)C[C@@H](C)[C@H](N)[C@H](C)[C@@H](O)[C@H]1C (some centres undefined)	–	–	–
